Published values gathered from unrelated publications.
Protocols differ between the studies behind these lines.
Cell line: HT-29

Structure (SMILES)	test	setting	IC50
CC[C@H](C)C(=O)O[C@H]1C[C@@H](C)C=C2C=C[C@H](C)[C@H](CC[C@@H]3C[C@@H](O)CC(=O)O3)[C@H]21	cell growth or viability, SRB	72 h	7.26 µg/mL
Cc1occc(=O)c1[O-].[Cl-].[W+4].c1cc[cH-]c1.c1cc[cH-]c1	cell growth or viability, MTT		540 µM
CN1C(=O)/C(=N\NC(=O)c2cc3ccccc3[nH]2)c2cc(F)ccc21	cell growth or viability		8.92 µM
CC(C)n1c(/C=C/C(O)CC(O)CC(=O)O)c(-c2ccc(F)cc2)c2ccccc21 (stereo not drawn)	cell growth or viability, SRB	72 h	1.67 µg/mL
O=C(O)/C=C/c1ccc(O)cc1	cell growth or viability, MTT		> 50 µM
C#Cc1cc(Nc2nccc(Oc3ccc(NC(=O)Nc4cc(C(C)(C)C)nn4-c4ccc(C)cc4)c4ccccc34)n2)cc(C(=O)NCCOCCOCCOC)c1	IL-8 release	24 h	0.0018 µM
O=C(N/N=C1\C(=O)N(c2ccccc2)c2ccccc21)c1cc2ccccc2[nH]1	cell growth or viability		6.34 µM
CCOc1cc(OCC)cc(C(=O)O[C@@H]2CN3Cc4c(cc5c(c4OC)OCO5)[C@@]24C=C[C@H](OC)C[C@@H]34)c1	cell growth or viability, WST-1		> 10 µM
COc1cc(Nc2nccc(-c3cnn4nc(OC)ccc34)n2)cc(C(F)(F)F)c1	cell growth or viability, ATP luminescence		0.33 µM
Cc1nc(Nc2ncc(C(=O)Nc3c(C)cccc3Cl)s2)cc(N2CCN(CCO)CC2)n1	IL-8 release	24 h	> 2.05 µM
O=C1Nc2ccccc2/C1=N/NC(=O)c1cc2ccccc2[nH]1	cell growth or viability		19.7 µM
NCC(=O)Nc1ccc(-n2nc(C(F)(F)F)cc2-c2ccc3c(ccc4ccccc43)c2)cc1	cell growth or viability, MTT	24 h	3.6 µg/mL
O=C1Nc2ccc(Cl)cc2/C1=N/NC(=O)c1cc2ccccc2[nH]1	cell growth or viability		> 30 µM
CC(=O)c1ccc(N=Nc2c(C(=O)O)cc(O)c(O)c2O)cc1	cell growth or viability, MTT		14.6 µM
COc1c2c(cc3c1OCO3)[C@]13C=C[C@H](OC)C[C@H]1N(C2)C[C@H]3OC(=O)c1cccc(C)c1	cell growth or viability, WST-1		> 10 µM
C#C[C@@]1(O)[C@@H](CO)O[C@@H](n2ccc(N)nc2=O)[C@@H]1O	cell growth or viability, SRB	72 h	0.0094 µM
CCN(CC)CCNC(=O)c1c(C)[nH]c(/C=C2\C(=O)Nc3ccc(F)cc32)c1C	cell growth or viability		10.1 µM
COc1c(C)c(OS(=O)(=O)c2ccc3ccccc3c2)c(C)c(OS(=O)(=O)c2ccc3ccccc3c2)c1C(=O)/C=C/c1ccccc1	cell growth or viability, SRB	72 h	> 50 µM
CN1C(=O)/C(=N\NC(=O)c2cc3ccccc3[nH]2)c2cc(Cl)ccc21	cell growth or viability		5.67 µM
NCCC(=O)Nc1ccc(-n2nc(C(F)(F)F)cc2-c2ccc3c(c2)oc2ccccc23)cc1	cell growth or viability, MTT	24 h	7.2 µg/mL
COc1ccc2c(c1)/C(=N/NC(=O)c1cc3ccccc3[nH]1)C(=O)N2	cell growth or viability		> 30 µM
CC(=O)c1cccc(N=Nc2c(C(=O)O)cc(O)c(O)c2O)c1	cell growth or viability, MTT		10.2 µM
CCCCCCCCCCCC(=O)Oc1c(C)c(O)c(C(=O)/C=C/c2ccccc2)c(OC)c1C	cell growth or viability, SRB	72 h	> 50 µM
CCC[C@H](Nc1nc(-c2ccc(NC(=O)NCC)c(OC)c2)ncc1C)c1cccnc1	cell growth or viability, fluorescence	72 h	0.0393 µM
C1CCCC1.C1CCCC1.[Cl][W][Cl]	cell growth or viability, MTT		10000 µM
CC(=O)c1ccc(/N=N/c2cc(/C=C/C(=O)O)ccc2O)cc1	cell growth or viability, MTT		> 50 µM
CC[C@]1(O)C[C@H]2CN(CCc3c([nH]c4ccccc34)[C@@](C(=O)OC)(c3cc4c(cc3OC)N(C=O)[C@H]3[C@@](O)(C(=O)OC)[C@H](OC(C)=O)[C@]5(CC)C=CCN6CC[C@]43[C@@H]65)C2)C1	cell growth or viability, fluorescence	72 h	0.0004 µM
